ROMK primary: modulators of human ROMK potassium channel. P48048. Tet-inducible ROMK, thallium flux fluorescence; actives lie on both sides. B-score at 10 µM. 2% of 130,000 active. AID 1918;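 active = signal ratio slope over the read window, or its plate-corrected B-score, at least 3 SD from the plate mean, either direction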;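 also: B-score of the F/F0 ratio slope over 7 to 12 s after thallium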
PKD1 inh: blocks activity of human protein kinase D1 | Q15139 | PKD1 kinase fluorescence polarization assay | inhibition, % (concentration not given with the values) | 0.056% of 200,000 active; in the data active = inhibition above about 50%
Arbovirus inh: antivirals against arbovirus infection. arbovirus infection cell-based antiviral screen. inhibition, % at 10 µM. 0.37% of 200,000 active. AID 1251; in the data active = inhibition above about 30%
m-calpain inh: blocks pig calpain II enzyme activity; purified calpain II, fluorogenic peptide substrate, 30 min; 0.37% of 220,000 active; inhibition, % at 16 µM;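 active = inhibition above about 50%, limit read from the data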
MDM2 E3 inh: Mdm2 E3 ligase (human) inhibition; cell-based MDM2 ubiquitination luciferase reporter, 2 h; 0 = plate control, 100 = twice control, blank-subtracted; signal enhancement, % at 5 µM; 0.11% of 210,000 active; AID 1230; Q00987;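 active = signal enhancement of 30% or more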;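 also: luminescence tracks abundance of the self-degrading MDM2-luciferase fusion protein; higher signal means inhibition of MDM2 E3 ligase activity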
Target sequence (Q00987 whole entry, looked up, the tested form may be a part): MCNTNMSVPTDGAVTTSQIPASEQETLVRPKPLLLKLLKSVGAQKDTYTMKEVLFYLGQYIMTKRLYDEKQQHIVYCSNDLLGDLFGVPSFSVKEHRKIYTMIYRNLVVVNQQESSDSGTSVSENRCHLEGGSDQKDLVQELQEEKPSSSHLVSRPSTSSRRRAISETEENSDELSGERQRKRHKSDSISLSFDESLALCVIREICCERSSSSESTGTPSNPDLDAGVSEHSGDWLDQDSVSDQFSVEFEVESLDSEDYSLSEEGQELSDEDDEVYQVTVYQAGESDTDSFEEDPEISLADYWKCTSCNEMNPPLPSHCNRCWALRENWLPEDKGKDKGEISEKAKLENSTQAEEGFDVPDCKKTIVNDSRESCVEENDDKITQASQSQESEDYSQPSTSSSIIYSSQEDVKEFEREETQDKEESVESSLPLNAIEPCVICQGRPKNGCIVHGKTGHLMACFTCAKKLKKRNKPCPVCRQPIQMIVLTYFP
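Assay system: stable mammalian line carrying autodegrading MDM2–luciferase fusion reporter; amount: 2000 cells seeded into each well; buffer or medium: DMEM; benchmarks: plate control and blank wells; signal: luciferase luminescence; timing: 2 h compound exposure at 37 °C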
KCC2 mod: modulates chloride dependent transport by human KCC2. Q9H2X9. KCC2 cells, thallium flux FluoZin-2 fluorescence. B-score of Tl+ flux slope (higher = more flux/activation; lower = inhibition) at 10 µM. 2.2% of 190,000 active. AID 1456;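 active = thallium flux slope and its plate-corrected score both differing from the plate sample mean at a set confidence after two filtering rounds, in either direction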;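 also: slope of fluorescence scaled to starting intensity during 10 to 20 s after thallium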
KCC2 secondary: KCC2 (human) modulation, secondary assay; shares compounds with KCC2 mod; HEK293-KCC2, thallium flux, FluoZin2 fluorescence; stronger effect = higher value; normalised thallium flux (F/F0 slope) at 10 µM; 15% of 3,700 active;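 active = thallium flux slope above the same plate's solvent-only control mean plus 3 SD; inconclusive = the two replicate wells disagree; inactive = no significant difference from solvent-only control wells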
KCC2 bumet counter: thallium flux despite bumetanide block in KCC2 cells, secondary assay 3. AID 1714. 49% of 3,700 active. HEK293-KCC2 + bumetanide/ouabain, thallium flux FluoZin2; stronger effect = higher value. normalized thallium flux at 10 µM. shares compounds with KCC2 mod;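 active = thallium entry rate above the same plate's blocked-transporter control wells by more than 3 SD; inconclusive = the two repeat wells disagree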;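 also: raw slope of fluorescence over initial fluorescence between 10 and 20 s after thallium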
KCC2 secondary2: KCC2 (human) modulation, second secondary assay | 23% of 3,700 active | normalized thallium flux at 10 µM | AID 1715 | shares compounds with KCC2 mod | HEK293-KCC2, thallium flux FluoZin2 fluorescence; actives lie on both sides; F/F0 rise rate, 10–20 s post-thallium;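 active = thallium flux slope more than 3 SD above or below the plate's solvent-only control mean, mostly below; inconclusive = the two repeat wells disagreed; inactive = no significant shift from solvent-only controls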
HEK293 Tl flux: counter-screen for KCC2 modulators: effect in parental HEK293 cells. shares compounds with KCC2 mod. thallium flux FluoZin2, ouabain; baseline-ratio fluorescence slope, 10–20 s after thallium. thallium flux rate (normalised fluorescence) at 10 µM. 46% of 3,700 active. AID 1716;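 active = thallium flux rate significantly above the same plate's solvent-only control wells, beyond their mean plus 3 SD; inconclusive = the two replicate wells gave conflicting results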
KCC2 ouabain: modulates human KCC2 on retest with ouabain; shares compounds with KCC2 mod; HEK293-KCC2, thallium flux FluoZin2 fluorescence; bidirectional: low = inhibitor, high = activator; raw Tl+ flux slope (below DMSO = inhibition, above = activation) at 10 µM; 48% of 3,700 active;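 active = thallium flux slope beyond 3 SD from same-plate DMSO control mean in most replicates, usually higher, sometimes lower; inconclusive = repeat tests gave conflicting results; inactive = no significant difference from controls in most replicates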;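 also: slope of initial-normalized fluorescence between seconds 10 and 20 after thallium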
HEK counter2: counter-screen for KCC2 modulators: effect in parental HEK293 cells. AID 1718. thallium flux slope at 10 µM. 33% of 3,700 active. shares compounds with KCC2 mod. thallium flux FluoZin-2 fluorescence slope;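 active = thallium flux slope above the same plate's solvent-control mean plus 3 SD in both duplicate wells; inconclusive = duplicate wells that disagreed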;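 also: run without ouabain in cells lacking the KCC2 cotransporter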
Of the large screens only hits and unclear results are named; the others gave an inactive call (follow-up assays come after a bar, where shown). Hits are enriched below; roughly 3.7% of the tested compounds scored in any of these assays.

Cc1cc(CC(C)C)n(-c2nc3ccccc3c(=O)n2OCc2ccccc2)n1	KCC2 mod 5.1 (no result: ROMK primary) | KCC2 secondary inactive | KCC2 bumet counter 0.023 | KCC2 secondary2 inactive | HEK293 Tl flux 0.011 | KCC2 ouabain 0.052 | HEK counter2 0.012
CC(=O)Nc1ccc(/C=C(\C#N)C(=O)NC2CCCCC2)cc1	none
CC1CCC/C(=N\NC(=S)Nc2ccccc2)C1 (stereo unspecified)	KCC2 mod 14.8 | KCC2 secondary 0.0144 | KCC2 bumet counter 0.0494 | KCC2 secondary2 inactive | HEK293 Tl flux 0.0177 | KCC2 ouabain 0.0353 | HEK counter2 0.0118
CCC(=O)Nc1ccc(C(=O)NCc2ccccn2)cc1	none
CC1Cc2ccccc2N1C(=O)c1ccc(N2CCCC2)c([N+](=O)[O-])c1 (stereo unspecified)	KCC2 mod -6.5 (no result: ROMK primary) | KCC2 secondary inactive | KCC2 bumet counter inactive | KCC2 secondary2 0.02 | HEK293 Tl flux inactive | KCC2 ouabain 0.013 | HEK counter2 inactive
CCOC(=O)C1(Cc2ccccc2C)CCCN(C(=O)c2cc(C3CC3)[nH]n2)C1 (stereo unspecified)	none
CCCN(CCC)CCCNS(=O)(=O)c1cc(Br)cc2c1N(C(C)=O)CC2	none
Cn1nnnc1N=N/C(=N/Nc1ccccc1)c1ccccc1	KCC2 mod 59.7 (no result: ROMK primary, PKD1 inh, Arbovirus inh) | KCC2 secondary 0.0264 | KCC2 bumet counter 0.094 | KCC2 secondary2 0.0572 | HEK293 Tl flux 0.0444 | KCC2 ouabain 0.0519 | HEK counter2 0.0448
O=C(c1ccccc1)c1nc2ccccc2n(CCCn2c(=O)c(C(=O)c3ccccc3)nc3ccccc32)c1=O	none (no result: ROMK primary)
FC(F)(F)c1cc(-c2ccco2)nc(NCc2cccnc2)n1	none (no result: KCC2 mod) | KCC2 secondary inactive | KCC2 bumet counter inactive | KCC2 secondary2 inactive | HEK293 Tl flux inactive | KCC2 ouabain inactive | HEK counter2 inactive
N#Cc1nc(Cc2cccc3ccccc23)oc1NCCCN1CCOCC1	KCC2 mod -5.57 | KCC2 secondary inconclusive | KCC2 bumet counter inactive | KCC2 secondary2 inactive | HEK293 Tl flux inactive | KCC2 ouabain 0.0137 | HEK counter2 0.0114
Cc1ccc(C)c(NS(=O)(=O)c2cc(C(=O)N3CCCC3)ccc2Cl)c1	none
O=C(Nc1ccc(Nc2ccccc2)cc1)c1ccc(Br)o1	KCC2 mod -5.7 (no result: ROMK primary) | KCC2 secondary inconclusive | KCC2 bumet counter inactive | KCC2 secondary2 inactive | HEK293 Tl flux inactive | KCC2 ouabain 0.013 | HEK counter2 inconclusive
COC(=O)c1ccc(NC(=O)COc2ccc([N+](=O)[O-])cc2)cc1	none (no result: PKD1 inh, Arbovirus inh)
CC(C)CC(=O)NC1(C(F)(F)F)C(=O)Nc2c1c(=O)n(C)c(=O)n2C (stereo unspecified)	KCC2 mod -3.5 | KCC2 secondary inactive | KCC2 bumet counter inactive | KCC2 secondary2 inactive | HEK293 Tl flux inactive | KCC2 ouabain inactive | HEK counter2 inactive
O=C(c1cccc([N+](=O)[O-])c1)c1ccc2c(c1)C(=O)N(c1c[nH]c(=O)[nH]c1=O)C2=O	none
Cc1nnc(SC(C)C(=O)Nc2ncc(Cl)cc2Cl)n1Cc1ccccc1 (stereo unspecified)	none (no result: ROMK primary, MDM2 E3 inh)
NS(=O)(=O)c1ccc(CCNCC(=O)NC2CC2)cc1	none (no result: ROMK primary, PKD1 inh, Arbovirus inh)
Cc1cccc(C)c1-n1c(C)nn(CC2CC2)c1=O	none

Screening data from PubChem BioAssay.
